Measurements published in ChEMBL document CHEMBL1135438, “Synthesis and pharmacological characterization of novel analogues of the nicotinic acetylcholine receptor agonist (+/-)-UB-165” (J Med Chem, 2002).

Experiments:
[1] = biological target: Neuronal acetylcholine receptor subunit alpha-7 (Rattus norvegicus, UniProt Q05941); assay: Binding affinity at rat brain Nicotinic acetylcholine receptor alpha7
[2] = biological target: T1, Neuronal acetylcholine receptor; alpha3/beta4 (Rattus norvegicus, UniProt P04757+P12392); assay: Binding affinity at rat brain Nicotinic acetylcholine receptor alpha3-beta4
T1 sequence (P04757 whole entry): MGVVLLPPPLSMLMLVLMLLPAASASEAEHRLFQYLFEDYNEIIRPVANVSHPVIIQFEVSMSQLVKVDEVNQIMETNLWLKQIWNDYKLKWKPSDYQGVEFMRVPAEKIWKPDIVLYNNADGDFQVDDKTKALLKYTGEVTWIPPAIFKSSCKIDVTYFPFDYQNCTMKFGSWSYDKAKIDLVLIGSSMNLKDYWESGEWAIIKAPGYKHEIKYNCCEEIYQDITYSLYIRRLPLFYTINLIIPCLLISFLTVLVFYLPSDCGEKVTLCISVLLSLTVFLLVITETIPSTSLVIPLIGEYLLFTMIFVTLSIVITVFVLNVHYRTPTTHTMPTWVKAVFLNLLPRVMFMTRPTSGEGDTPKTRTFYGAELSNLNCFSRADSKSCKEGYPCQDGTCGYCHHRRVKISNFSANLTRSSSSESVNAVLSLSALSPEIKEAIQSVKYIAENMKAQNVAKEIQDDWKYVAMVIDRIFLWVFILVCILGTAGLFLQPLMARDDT
T1 sequence (P12392 whole entry): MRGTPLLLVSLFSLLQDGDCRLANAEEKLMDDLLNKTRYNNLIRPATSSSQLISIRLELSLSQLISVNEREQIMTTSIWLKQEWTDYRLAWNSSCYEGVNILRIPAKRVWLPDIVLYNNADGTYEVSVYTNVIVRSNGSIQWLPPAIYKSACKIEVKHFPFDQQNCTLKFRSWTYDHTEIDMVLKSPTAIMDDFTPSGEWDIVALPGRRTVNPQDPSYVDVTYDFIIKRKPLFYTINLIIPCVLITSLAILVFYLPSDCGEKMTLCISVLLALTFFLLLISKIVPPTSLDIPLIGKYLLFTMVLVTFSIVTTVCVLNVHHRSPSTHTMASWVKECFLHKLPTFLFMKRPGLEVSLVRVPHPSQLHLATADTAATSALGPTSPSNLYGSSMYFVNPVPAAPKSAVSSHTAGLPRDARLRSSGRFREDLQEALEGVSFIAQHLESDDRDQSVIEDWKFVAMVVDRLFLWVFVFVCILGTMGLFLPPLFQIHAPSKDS

[3] = Ratio of Ki (binding affinity) relative to activation potency
[4] = Compound was tested for its potency at Nicotinic acetylcholine receptor alpha3-beta4 relative to that of Nicotinic acetylcholine receptor alpha4-beta2
[5] = biological target: Neuronal acetylcholine receptor; alpha4/beta2 (Rattus norvegicus, UniProt P09483+P12390); assay: Binding affinity at rat brain Nicotinic acetylcholine receptor alpha4-beta2
Chain of Neuronal acetylcholine receptor; alpha4/beta2 (P09483 whole entry): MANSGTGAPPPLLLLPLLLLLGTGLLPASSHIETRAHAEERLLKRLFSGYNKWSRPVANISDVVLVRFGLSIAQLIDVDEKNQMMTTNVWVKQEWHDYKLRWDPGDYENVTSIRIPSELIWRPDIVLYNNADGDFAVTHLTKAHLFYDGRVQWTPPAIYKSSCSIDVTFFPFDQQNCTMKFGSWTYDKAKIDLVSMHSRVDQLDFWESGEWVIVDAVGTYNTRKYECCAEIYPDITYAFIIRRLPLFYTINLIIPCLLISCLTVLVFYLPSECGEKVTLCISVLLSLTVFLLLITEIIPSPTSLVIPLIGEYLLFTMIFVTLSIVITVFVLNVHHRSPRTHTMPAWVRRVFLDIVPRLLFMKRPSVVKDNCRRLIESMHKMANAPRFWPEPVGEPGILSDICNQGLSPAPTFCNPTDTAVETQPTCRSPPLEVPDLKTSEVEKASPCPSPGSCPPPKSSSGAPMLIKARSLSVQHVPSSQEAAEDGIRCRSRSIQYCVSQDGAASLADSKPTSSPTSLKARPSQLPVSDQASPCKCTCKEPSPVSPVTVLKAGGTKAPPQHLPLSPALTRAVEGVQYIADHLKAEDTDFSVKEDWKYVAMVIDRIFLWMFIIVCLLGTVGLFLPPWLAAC
Chain of Neuronal acetylcholine receptor; alpha4/beta2 (P12390 whole entry): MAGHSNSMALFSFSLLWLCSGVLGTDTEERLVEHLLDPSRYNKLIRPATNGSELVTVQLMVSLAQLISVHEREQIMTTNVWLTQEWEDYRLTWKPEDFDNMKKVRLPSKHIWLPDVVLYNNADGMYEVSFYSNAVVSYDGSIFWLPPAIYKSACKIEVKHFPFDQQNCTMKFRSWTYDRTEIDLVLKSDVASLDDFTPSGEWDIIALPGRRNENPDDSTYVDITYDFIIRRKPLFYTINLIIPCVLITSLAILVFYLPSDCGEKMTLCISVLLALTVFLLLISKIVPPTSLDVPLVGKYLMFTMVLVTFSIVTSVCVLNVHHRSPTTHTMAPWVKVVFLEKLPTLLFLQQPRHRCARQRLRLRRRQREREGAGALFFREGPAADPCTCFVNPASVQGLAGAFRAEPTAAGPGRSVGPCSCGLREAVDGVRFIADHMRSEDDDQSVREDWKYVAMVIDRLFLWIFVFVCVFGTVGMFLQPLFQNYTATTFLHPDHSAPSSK
Method in brief: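 Rat brain P2 membranes (250 μg protein) competed against 10 nM (–)-[3H]nicotine, 30 min room temperature then 1 h at 4 °C; filtration. Nonspecific binding with 1 mM (–)-nicotine.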

[6] = biological target: Neuronal acetylcholine receptor subunit alpha-7 (Rattus norvegicus) (UniProt Q05941); assay: Compound was tested for its potency at Nicotinic acetylcholine receptor alpha-7 relative to that of Nicotinic acetylcholine receptor alpha4-beta2
Chain of Neuronal acetylcholine receptor subunit alpha-7 (Rattus norvegicus) (Q05941 whole entry): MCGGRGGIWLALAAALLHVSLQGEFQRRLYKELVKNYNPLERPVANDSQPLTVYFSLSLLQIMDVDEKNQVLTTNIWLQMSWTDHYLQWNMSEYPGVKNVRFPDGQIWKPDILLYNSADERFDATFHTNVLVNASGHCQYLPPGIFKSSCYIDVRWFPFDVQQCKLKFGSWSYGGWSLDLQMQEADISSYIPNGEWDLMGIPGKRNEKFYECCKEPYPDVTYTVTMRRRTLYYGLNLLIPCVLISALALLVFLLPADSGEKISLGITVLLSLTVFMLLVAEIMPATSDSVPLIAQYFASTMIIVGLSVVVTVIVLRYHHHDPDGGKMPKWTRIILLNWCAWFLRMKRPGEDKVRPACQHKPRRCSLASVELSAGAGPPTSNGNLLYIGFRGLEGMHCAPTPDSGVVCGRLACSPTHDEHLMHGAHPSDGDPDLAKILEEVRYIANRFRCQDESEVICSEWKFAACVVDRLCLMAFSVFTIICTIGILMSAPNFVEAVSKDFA

[7] = biological target: T1, Neuronal acetylcholine receptor; alpha3/beta4; assay: Activation potency at Nicotinic acetylcholine receptor alpha3beta4, expressed as concentration required to achieve a half maximal activation; assay type: protein-complex assay
Method in brief: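 Rat α3β4 nAChR stably expressed in L cells, induced 7–10 days with 1 μM dexamethasone; cells loaded with 5 μM fluo-3 (1 h, room temperature, dark). Agonist given in high-calcium buffer (75 mM CaCl2, pH 7.4), fluorescence followed 16 s.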

Chain of Neuronal acetylcholine receptor subunit alpha-7 (Q05941 whole entry): as above

| SMILES | Ki [1] | Ki [2] | Ratio [3] | Affinity ratio [4] | Ki [5] | Affinity ratio [6] | EC50 [7] |
| --- | --- | --- | --- | --- | --- | --- | --- |
| C1=C(c2cncnc2)C2CC[C@H](CC1)N2 | 1.71 µM | 0.236 µM | 16 | 96 | 0.00245 µM | 696 | 3.89 µM |
| C1=C(c2ccccn2)C2CC[C@H](CC1)N2 | 47.5 µM | 10.5 µM | – | 6.8 | – | 31 | > 100 µM |
| C1=C(c2cccnc2)C2CC[C@H](CC1)N2 | 0.089 µM | – | – | – | 0.00043 µM | – | – |
| C1=C(c2ccncc2)C2CC[C@H](CC1)N2 | > 50 µM | 22 µM | – | 2 | 11 µM | – | > 100 µM |
| Clc1ccc(C2=CCCC3CCC2N3)cn1 (racemic) | 2.76 µM | – | – | – | – | – | – |
| C1=C(c2cccnn2)C2CC[C@H](CC1)N2 | 0.0684 µM | 0.306 µM | 14 | 20 | 0.0026 µM | 118 | 4.19 µM |
| C1=C(c2cnccn2)C2CC[C@H](CC1)N2 | 5.77 µM | 2.85 µM | – | 49 | 0.058 µM | 100 | > 100 µM |
